Data set [1] in a line: Antioxidant activity assessed as glutathione peroxidase-like activity assessed as time required to reduce the thiol concentration by 50% after addition of H2O2 by UV spectrophotometry. In kind it is physicochemical. An outline of the steps:
(§1)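 Tomoda-type thiol peroxidase model run in methanol, or ethanol where needed for solubility, at 25 (±3) °C. Catalyst at 0.1 mM final and PhSH at 2 mM final were mixed. After about 120 s, H₂O₂ was added to 5 mM final. PhSSPh formation was followed at 305 nm, with runs repeated more than three times. T₅₀ is the time to halve the thiol after H₂O₂ addition. Ebselen and (PhSe)₂ were each set to 1.0.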

Data set [2] in a line: Antioxidant activity assessed as glutathione peroxidase-like activity by UV spectrophotometry relative to ebselen. In kind it is physicochemical. The method in brief:
as §1

The nature of data set [3]: Antioxidant activity assessed as glutathione peroxidase-like activity by UV spectrophotometry relative to (PhSe)2. The format is physicochemical. An outline of the steps: as §1
Data set [4] concerns Brain. Description: Antioxidant activity in rat brain homogenate assessed as inhibition of Fe(II)-induced TBARS formation after 60 mins by spectrophotometry. The format is functional, tissue-based.
The target in data set [5] is T1, Thioredoxin reductase 1, cytoplasmic (Rattus norvegicus) (UniProt O89049).
T1 sequence (whole entry): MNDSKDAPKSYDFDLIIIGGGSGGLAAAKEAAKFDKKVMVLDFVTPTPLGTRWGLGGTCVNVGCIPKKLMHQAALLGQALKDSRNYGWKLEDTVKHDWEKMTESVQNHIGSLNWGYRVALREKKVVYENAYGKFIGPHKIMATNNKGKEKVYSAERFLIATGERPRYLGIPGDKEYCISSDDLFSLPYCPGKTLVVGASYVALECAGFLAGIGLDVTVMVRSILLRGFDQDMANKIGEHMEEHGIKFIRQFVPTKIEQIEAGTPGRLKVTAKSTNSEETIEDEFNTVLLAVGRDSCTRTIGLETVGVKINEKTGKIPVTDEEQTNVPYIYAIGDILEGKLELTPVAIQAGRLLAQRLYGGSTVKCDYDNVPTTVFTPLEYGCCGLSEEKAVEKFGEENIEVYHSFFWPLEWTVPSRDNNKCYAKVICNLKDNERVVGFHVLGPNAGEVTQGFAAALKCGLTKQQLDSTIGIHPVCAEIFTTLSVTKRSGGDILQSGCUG
The data set is described as follows: Activity of partially purified rat Thioredoxin reductase assessed as NADPH oxidation after 10 mins by spectrophotometry. The method in brief: (§2)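 Enzyme: partially purified TrxR from rat liver. NADPH consumption read at 340 nm over 10 min, with or without the organoselenium compound. Activity is given as nmol NADPH/min/mg. Efficiency is expressed relative to ebselen. In the reference reaction, NADPH oxidation was checked for sensitivity to […] AuCl₃. Details are in the cited reference.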

The target of data set [6] is T1, Thioredoxin reductase 1, cytoplasmic (Rattus norvegicus). The data set is described as follows: Activity of partially purified rat Thioredoxin reductase assessed as NADPH oxidation after 10 mins by spectrophotometry relative to ebselen. The method in brief:
as §2

Data set [7] shares this target. Description: Activity of partially purified rat Thioredoxin reductase assessed as 5 umol/L AuCl3-mediated inhibition of NADPH oxidation by spectrophotometry. The method in brief: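 Partially purified rat liver TrxR was used. NADPH consumption was followed at 340 nm for 10 min in the absence or presence of an organoselenium catalyst. AuCl3 was added to the reaction containing the reference selenium catalyst. Activity was expressed as nmol NADPH/min/mg.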

Calls of active or inactive are those of the source. The calls are words filed in the database; no cut-off is given here.

This is an account of results in ChEMBL document CHEMBL3352349, “Synthesis and biological evaluation of new nitrogen-containing diselenides” (Eur J Med Chem, 2014).

Broadly, the inhibition is the drop in the measured response relative to a control, in per cent. `O=C(NCCc1ccccc1)c1ccccc1[Se][Se]c1ccccc1C(=O)NCCc1ccccc1`: the Time in data set [1] was 29.73 min. The Ratio was found to be 5.2 in data set [2] and 1.85 in data set [3]. For the same molecule, in data set [4], the inhibition result was “Active”. Further, the Activity in data set [5] was 0 nmol/min/mg.

With `O=C(C[Se][Se]CC(=O)NCCc1ccccc1)NCCc1ccccc1`, the Time in data set [1] was found to be 44.9 min. In addition, the Ratio in data set [2] was 3.43; in data set [3], 1.23; in data set [6], 5.6. In addition, the inhibition result in data set [4] was “Active”. Besides, the Activity in data set [5] was determined as 19.1 nmol/min/mg.

For the molecule `CC(Cc1ccccc1)NC(=O)c1ccccc1[Se][Se]c1ccccc1C(=O)NC(C)Cc1ccccc1` (centres undefined), the Time in data set [1] was 16.87 min. The Ratio in data set [2] amounted to 9.14; in data set [3], 3.26. Moreover, the inhibition entry in data set [4] is “Active”. Moreover, in data set [5], the Activity is 0 nmol/min/mg.

With `O=C(CC[Se][Se]CCC(=O)NCCc1ccccc1)NCCc1ccccc1`, the Time in data set [1] is 81.43 min. Further, the Ratio was determined as 1.89 in data set [2] and 4.7 in data set [6]. In addition, the inhibition result in data set [4] was “Active”. The Activity in data set [5] came out at 16.1 nmol/min/mg.

Turning to `O=c1c2ccccc2[se]n1-c1ccccc1` [EBSELEN], the Time in data set [1] stood at 154.26 min. Moreover, the inhibition in data set [7] was over 95%. The Activity in data set [5] came to 3.4 nmol/min/mg.

Take `CC(Cc1ccccc1)NC(=O)C[Se][Se]CC(=O)NC(C)Cc1ccccc1` (centres undefined): the Time in data set [1] is 299.63 min. Moreover, the inhibition result in data set [4] was “Active”. For the same molecule, the Activity in data set [5] was 0 nmol/min/mg.

`c1ccc([Se][Se]c2ccccc2)cc1`: the Time in data set [1] amounted to 55.04 min. In addition, in data set [2], the Ratio is 2.8.

`CC(Cc1ccccc1)NC(=O)CC[Se][Se]CCC(=O)NC(C)Cc1ccccc1` (centres undefined): the Time in data set [1] is 76 min. Moreover, the results for the Ratio in data set [2] and in data set [6] were 2.03 and 4, respectively. The inhibition result in data set [4] was “Active”. In data set [5], the Activity turned out to be 13.7 nmol/min/mg.
